# Experimental data as given in paper PMC11897353 (Scientific Reports, 2025).
# “Also recorded” adds a separate entry of the source.
# Columns and labels:
# receptor 5-HT6 = settings: reported for the endogenous ligand; cited from earlier work
# SH-SY5Y cells [1] = assay: MTT cell viability assay; type: cell-based, human; settings: SH-SY5Y, 5 µM, 10 µM and 25 µM, 24 h, MTT
# Outline: (§1)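 SH-SY5Y cells were seeded at 5 × 10³ per well, grown 24 h, then given test compound at 5, 10 or 25 µM for 24 h, in triplicate. A solvent control was included, and 10% SDS added 1 h before the end served as the death control. MTT at 0.5 mg/mL ran 4 h at 37 °C, followed by overnight solubilization in 10% SDS/0.1 M HCl and A570. Results are % MTT reduction versus the negative control (100%); 3 experiments, one-way ANOVA.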
# MTT cell viability assay = type: cell-based, human; settings: human, SH-SY5Y neuroblastoma cells
# Outline: as §1
# mTOR pathway = mTOR pathway protein phosphorylation by Western blot; type: cell-based, human; settings: SH-SY5Y, 24 h, vs control; Rapamycin 100 nM
# Outline: (§2)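 Test compound was diluted in medium from a 5 mM DMSO stock and applied to SH-SY5Y cells for 24 h, after 24 h growth and a PBS wash. Controls were untreated medium and rapamycin. Cells were lysed in RIPA with protease/phosphatase inhibitors and protein measured by BCA. Equal protein was run on 6%/12% SDS-PAGE, then PVDF, 3% BSA block, primary overnight 4 °C, ECL. Densitometry; n≥3, mean ± SEM, one-way ANOVA with Tukey.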
# [2] = Preliminary zebrafish larvae viability assay; settings: in vivo, other: larvae exposed to the compound at 2–50 µM
# SH-SY5Y cells [3] = assay: Autophagy induction by LC3 immunofluorescence; type: cell-based, human; settings: for number of autophagosomes per cell / percentage of cells with autophagosomes (LC3-positive punctate pattern): SH-SY5Y, 25 µM, 24 h, vs control; for capacity to induce autophagy: neuroblastoma SH-SY5Y cell line
# Outline: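 SH-SY5Y cells were grown on coverslips at 20–40% confluence for 24 h, then given test compound at 25 µM for 24 h. Fixation used 4% paraformaldehyde plus DAPI for 20 min. Cells were permeabilized with 0.1% Triton, blocked in 3% BSA, and stained with anti-LC3A/B (1:400, overnight 4 °C) then Alexa 488 secondary. Images at 20x. Cells with LC3 puncta were counted against DAPI nuclei, and puncta per cell by 3D object counting.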
# LC3 and p62 = assay: Common autophagy pathway protein levels; type: cell-based, human; settings: SH-SY5Y, 24 h, vs control; Rapamycin 100 nM
# Outline: as §2
# 5-HT6R = 5-HT6R protein levels by Western blot; type: cell-based, human; settings: SH-SY5Y, 24 h, densitometry vs control; Rapamycin 100 nM
# Outline: as §2
# human 5-HT6 receptors = human 5-HT6 receptors (Homo sapiens, UniProt P50406); assay: biochemical; type: binding
# Chain of human 5-HT6 receptors (P50406 whole entry): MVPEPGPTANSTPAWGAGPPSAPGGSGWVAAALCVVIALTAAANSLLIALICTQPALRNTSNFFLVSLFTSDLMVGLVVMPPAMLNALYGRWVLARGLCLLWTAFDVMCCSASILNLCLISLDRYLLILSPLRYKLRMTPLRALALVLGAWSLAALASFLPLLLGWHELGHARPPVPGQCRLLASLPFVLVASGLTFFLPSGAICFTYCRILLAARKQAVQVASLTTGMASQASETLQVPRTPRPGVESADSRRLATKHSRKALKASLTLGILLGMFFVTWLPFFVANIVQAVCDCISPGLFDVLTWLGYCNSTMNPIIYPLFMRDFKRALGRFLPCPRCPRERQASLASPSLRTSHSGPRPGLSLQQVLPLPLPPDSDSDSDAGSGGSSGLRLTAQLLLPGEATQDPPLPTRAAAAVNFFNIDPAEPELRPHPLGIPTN
Compound,Ki (receptor 5-HT6),cytotoxicity / cellular viability (in words) (SH-SY5Y cells [1]),"viability at 24 h, 25 µM (MTT cell viability assay)",phosphorylated levels of BECN1 (Ser30) (mTOR pathway),phosphorylated levels of ULK1 (Ser757) (mTOR pathway),phosphorylated levels of mTOR (Ser2448) (mTOR pathway),viability at 48 h [2],number of autophagosomes per cell (SH-SY5Y cells [3]),percentage of cells with autophagosomes (LC3-positive punctate pattern) (SH-SY5Y cells [3]),capacity to induce autophagy (SH-SY5Y cells [3]),LC3-II/LC3-I ratio (LC3 and p62),p62 levels (LC3 and p62),total LC3-II levels (LC3 and p62),expression levels of 5-HT6R (5-HT6R),IC50 (human 5-HT6 receptors),Ki (human 5-HT6 receptors)
"COc1ccccc1N1CCN(CC(O)c2cn(S(=O)(=O)c3cccc4ccccc34)c3ccccc23)CC1 (stereo not shown) [PUC-10, 2-(4-(2-methoxyphenyl)piperazin-1-yl)-1-(1-(naphthalen-1-ylsulfonyl)-1 H-indol-3-yl)ethan-1-ol]",–,do not induce cytotoxicity; also recorded: do not cause toxicity,> 90%,significantly increased,significantly decreases,significantly decreases,~85%,significant increase,significantly higher percentage,high capacity to induce autophagy,significant increase,significantly decreased,significantly increased,increases significantly; also recorded: significantly increased,–,–
"COc1ccccc1N1CCN(CC(O)c2nn(S(=O)(=O)c3cccc4ccccc34)c3ccccc23)CC1 (stereo not shown) [PUC-55, 2-(4-(2-methoxyphenyl)piperazin-1-yl)-1-(1-(naphthalen-1-ylsulfonyl)-1H-indazol-3-yl)ethan-1-ol]",–,high cellular viability; also recorded: do not induce cytotoxicity; also recorded: do not cause toxicity,–,significantly increased,significantly decreases,significantly decreases,–,significant increase,significantly higher percentage,potent autophagy-inducing activity,significant increase,significantly decreased,significantly increased,increases significantly; also recorded: significantly increased,39 nM,37.5 nM
"CO[C@H]1C[C@@H]2CC[C@@H](C)[C@@](O)(O2)C(=O)C(=O)N2CCCC[C@H]2C(=O)O[C@H]([C@H](C)C[C@@H]2CC[C@@H](O)[C@H](OC)C2)CC(=O)[C@H](C)/C=C(\C)[C@@H](O)[C@@H](OC)C(=O)[C@H](C)C[C@H](C)/C=C/C=C/C=C/1C [Rapamycin, reference compound]",–,–,–,significantly increased,significantly decreases,significantly decreases,–,–,–,–,significant increase,significantly decreased,significantly increased,did not modify the expression levels; also recorded: did not produce significant changes,–,–
